Values after ≈ are worked out from the molar mass of the structure shown. Active and inactive are the calls of the source. The calls are words filed in the database; no cut-off is given here.
Columns and labels:
[1] = test system: Aspergillus niger; test: Antifungal activity against Aspergillus niger MTCC 1108 assessed as zone of inhibition at 20 uM after 48 hrs by disc diffusion method; type: functional
Summary of the method: (§1)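 Spores from 4-day potato dextrose agar cultures, suspended in sterile water at 1.5 × 10⁵ CFU/mL. 0.2 mL was spread on potato dextrose agar. 5 mm filter-paper discs soaked with test compound were laid on the lawn. Incubation was 48 h at 28 °C, then the inhibition zone was measured in mm. Fluconazole was the positive control and acetone the negative control.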

[2] = test system: Salmonella typhi; test: Antimicrobial activity against Salmonella typhi ATCC 23564 after 24 hrs by broth micro serial dilution method; type: functional, Salmonella enterica subsp. enterica serovar Typhi; conditions: Salmonella enterica, ATCC 23564, 24 h
[3] = test system: Aspergillus niger; test: Antifungal activity against Aspergillus niger MTCC 1108 after 48 hrs; type: functional; conditions: MTCC 1108, 48 h
[4] = test system: Trichoderma viride; test: Antifungal activity against Trichoderma viride MTCC 1107 after 48 hrs; type: functional; conditions: MTCC 1107, 48 h
[5] = test system: Aspergillus niger; test: Antifungal activity against Aspergillus niger MTCC 1108 assessed as zone of inhibition at 40 uM after 48 hrs by disc diffusion method; type: functional; conditions: MTCC 1108, 48 h, read-out: IZ; summary of the method: as §1
[6] = test system: Pseudomonas aeruginosa; test: Antimicrobial activity against Pseudomonas aeruginosa ATCC 15499 assessed as diameter of inhibition zone at 20 uM after 24 hrs by Kirby -Baur disc diffusion method; type: functional; conditions: ATCC 15499, 24 h, read-out: DIZ
Summary of the method: (§2)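 Kirby-Bauer disc diffusion was used. Acetone stocks (160 µM) were serially doubled down to 80, 40 and 20 µM. 4 µL of each went onto 5 mm sterile paper discs, which were dried 30 min at 50 °C. Inoculum was 1.5 × 10⁸ CFU/mL diluted to 3 × 10² CFU/mL, and 50 µL was spread on Mueller-Hinton agar. After 24 h at 37 °C the inhibition-zone diameter was measured. Ciprofloxacin served as positive control.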

[7] = test system: HeLa; test: Cytotoxicity against human HeLa cells after 24 hrs by MTT assay; type: functional, cell-based
Summary of the method: (§3)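 The MTT assay seeded 5 × 10⁴ cells per well and grew them 24 h in RPMI 1640 with compound at 2.5–200 µM. Medium without cells was the blank and adriamycin the positive control. MTT was added for 4 h at 37 °C, formazan was solubilised, and absorbance was read at 570 nm. IC50 is the concentration that cuts viability 50% against untreated cells.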

[8] = test system: Curvularia lunata; test: Antifungal activity against Curvularia lunata MTCC 581 assessed as zone of inhibition at 40 uM after 48 hrs by disc diffusion method; type: functional; conditions: MTCC 581, 48 h, read-out: IZ; summary of the method: as §1
[9] = test system: Aspergillus flavus; test: Antifungal activity against Aspergillus flavus MTCC 1021 assessed as zone of inhibition at 40 uM after 48 hrs by disc diffusion method; type: functional; conditions: MTCC 1021, 48 h, read-out: IZ; summary of the method: as §1
[10] = test system: QG-56; test: Cytotoxicity against human QG56 cells after 24 hrs by MTT assay; type: functional, cell-based; summary of the method: as §3
[11] = test system: Pseudomonas aeruginosa; test: Antimicrobial activity against Pseudomonas aeruginosa ATCC 15499 after 24 hrs by broth micro serial dilution method; type: functional; conditions: ATCC 15499, 24 h
Summary of the method: (§4)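 This was broth microdilution in autoclaved Mueller-Hinton broth. 150 µL of compound per well was serially diluted […], and 50 µL of test organism was added. Plates were incubated 24 h at 37 °C and optical density was read.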

[12] = test system: Trichoderma viride; test: Antifungal activity against Trichoderma viride MTCC 1107 assessed as zone of inhibition at 80 uM after 48 hrs by disc diffusion method; type: functional; conditions: MTCC 1107, 48 h, read-out: IZ; summary of the method: as §1
[13] = test system: Curvularia lunata; test: Antifungal activity against Curvularia lunata MTCC 581 assessed as zone of inhibition at 80 uM after 48 hrs by disc diffusion method; type: functional; conditions: MTCC 581, 48 h, read-out: IZ; summary of the method: as §1
[14] = test system: Salmonella typhi; test: Antimicrobial activity against Salmonella typhi ATCC 23564 assessed as diameter of inhibition zone at 20 uM after 24 hrs by Kirby -Baur disc diffusion method; type: functional, Salmonella enterica subsp. enterica serovar Typhi; conditions: Salmonella enterica, ATCC 23564, 24 h; read-out: DIZ
[15] = test system: Trichoderma viride; test: Antifungal activity against Trichoderma viride MTCC 1107 assessed as zone of inhibition at 20 uM after 48 hrs by disc diffusion method; type: functional; conditions: MTCC 1107, 48 h, read-out: IZ; summary of the method: as §1
[16] = test system: Aspergillus flavus; test: Antifungal activity against Aspergillus flavus MTCC 1021 assessed as zone of inhibition at 80 uM after 48 hrs by disc diffusion method; type: functional; conditions: MTCC 1021, 48 h, read-out: IZ; summary of the method: as §1
[17] = test system: HepG2; test: Cytotoxicity against human HepG2 cells after 24 hrs by MTT assay; type: functional, cell-based; summary of the method: as §3
[18] = test system: Staphylococcus aureus; test: Antimicrobial activity against Staphylococcus aureus ATCC 11632 assessed as diameter of inhibition zone at 20 uM after 24 hrs by Kirby -Baur disc diffusion method; type: functional; conditions: ATCC 11632, 24 h, read-out: DIZ; summary of the method: as §2
[19] = test system: Bacillus cereus; test: Antimicrobial activity against Bacillus cereus MTCC 7350 after 24 hrs by broth micro serial dilution method; type: functional; conditions: MTCC 7350, 24 h; summary of the method: as §4
[20] = test system: Mus musculus; test: Antiinflammatory activity in mouse assessed as inhibition of carrageenan-induced increase in paw volume at 200 mg/kg administered 1 hr prior to carrageenan challenge measured after 3 hrs relative to control; type: functional
Summary of the method: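 Mice were fasted 2 h and placed in groups of five. Controls received saline i.p. Phenylbutazone was given at 100 mg/kg i.p., curcumin at 200 mg/kg i.p., and derivatives at 200 mg/kg. After 1 h, 0.1 mL of 1% carrageenan in saline was injected subplantar into the right hind paw. Paw volume was followed by plethysmometer for 3 h, and % inhibition was calculated as (Vc − Vt)/Vc × 100.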

[21] = test system: Salmonella typhi; test: Antimicrobial activity against Salmonella typhi ATCC 23564 assessed as diameter of inhibition zone at 40 uM after 24 hrs by Kirby -Baur disc diffusion method; type: functional, Salmonella enterica subsp. enterica serovar Typhi; conditions: Salmonella enterica, ATCC 23564, 24 h; read-out: DIZ
[22] = test system: Aspergillus flavus; test: Antifungal activity against Aspergillus flavus MTCC 1021 assessed as zone of inhibition at 20 uM after 48 hrs by disc diffusion method; type: functional; summary of the method: as §1
[23] = test system: Staphylococcus aureus; test: Antimicrobial activity against Staphylococcus aureus ATCC 11632 after 24 hrs by broth micro serial dilution method; type: functional; conditions: ATCC 11632, 24 h; summary of the method: as §4
[24] = test system: HCT-116; test: Cytotoxicity against human HCT116 cells after 24 hrs by MTT assay; type: functional, cell-based; summary of the method: as §3
[25] = test system: Escherichia coli; test: Antimicrobial activity against Escherichia coli ATCC 35218 assessed as diameter of inhibition zone at 40 uM after 24 hrs by Kirby -Baur disc diffusion method; type: functional; conditions: ATCC 35218, 24 h, read-out: DIZ; summary of the method: as §2
[26] = test system: Curvularia lunata; test: Antifungal activity against Curvularia lunata MTCC 581 after 48 hrs; type: functional; conditions: MTCC 581, 48 h
[27] = test system: Aspergillus flavus; test: Antifungal activity against Aspergillus flavus MTCC 1021 after 48 hrs; type: functional; conditions: MTCC 1021, 48 h
[28] = test system: Escherichia coli; test: Antimicrobial activity against Escherichia coli ATCC 35218 assessed as diameter of inhibition zone at 80 uM after 24 hrs by Kirby -Baur disc diffusion method; type: functional; conditions: ATCC 35218, 24 h, read-out: DIZ; summary of the method: as §2
[29] = test system: Curvularia lunata; test: Antifungal activity against Curvularia lunata MTCC 581 assessed as zone of inhibition at 20 uM after 48 hrs by disc diffusion method; type: functional; conditions: MTCC 581, 48 h, read-out: IZ; summary of the method: as §1
[30] = test system: Staphylococcus aureus; test: Antimicrobial activity against Staphylococcus aureus ATCC 11632 assessed as diameter of inhibition zone at 80 uM after 24 hrs by Kirby -Baur disc diffusion method; type: functional; conditions: ATCC 11632, 24 h, read-out: DIZ; summary of the method: as §2
[31] = test system: Aspergillus niger; test: Antifungal activity against Aspergillus niger MTCC 1108 assessed as zone of inhibition at 80 uM after 48 hrs by disc diffusion method; type: functional; conditions: MTCC 1108, 48 h, read-out: IZ; summary of the method: as §1
[32] = test system: Escherichia coli; test: Antimicrobial activity against Escherichia coli ATCC 35218 after 24 hrs by broth micro serial dilution method; type: functional; conditions: ATCC 35218, 24 h; summary of the method: as §4
[33] = test system: Escherichia coli; test: Antimicrobial activity against Escherichia coli ATCC 35218 assessed as diameter of inhibition zone at 20 uM after 24 hrs by Kirby -Baur disc diffusion method; type: functional; conditions: ATCC 35218, 24 h, read-out: DIZ; summary of the method: as §2
[34] = test system: Bacillus cereus; test: Antimicrobial activity against Bacillus cereus MTCC 7350 assessed as diameter of inhibition zone at 80 uM after 24 hrs by Kirby -Baur disc diffusion method; type: functional; conditions: MTCC 7350, 24 h, read-out: DIZ; summary of the method: as §2
[35] = test system: Pseudomonas aeruginosa; test: Antimicrobial activity against Pseudomonas aeruginosa ATCC 15499 assessed as diameter of inhibition zone at 40 uM after 24 hrs by Kirby -Baur disc diffusion method; type: functional; conditions: ATCC 15499, 24 h, read-out: DIZ; summary of the method: as §2
[36] = test system: Trichoderma viride; test: Antifungal activity against Trichoderma viride MTCC 1107 assessed as zone of inhibition at 40 uM after 48 hrs by disc diffusion method; type: functional; conditions: MTCC 1107, 48 h, read-out: IZ; summary of the method: as §1
[37] = test system: Bacillus cereus; test: Antimicrobial activity against Bacillus cereus MTCC 7350 assessed as diameter of inhibition zone at 20 uM after 24 hrs by Kirby -Baur disc diffusion method; type: functional; conditions: MTCC 7350, 24 h, read-out: DIZ; summary of the method: as §2
[38] = test system: Staphylococcus aureus; test: Antimicrobial activity against Staphylococcus aureus ATCC 11632 assessed as diameter of inhibition zone at 40 uM after 24 hrs by Kirby -Baur disc diffusion method; type: functional; conditions: ATCC 11632, 24 h, read-out: DIZ; summary of the method: as §2
[39] = test system: Salmonella typhi; test: Antimicrobial activity against Salmonella typhi ATCC 23564 assessed as diameter of inhibition zone at 80 uM after 24 hrs by Kirby -Baur disc diffusion method; type: functional, Salmonella enterica subsp. enterica serovar Typhi; conditions: Salmonella enterica, ATCC 23564, 24 h; read-out: DIZ
[40] = test system: Pseudomonas aeruginosa; test: Antimicrobial activity against Pseudomonas aeruginosa ATCC 15499 assessed as diameter of inhibition zone at 80 uM after 24 hrs by Kirby -Baur disc diffusion method; type: functional; conditions: ATCC 15499, 24 h, read-out: DIZ; summary of the method: as §2
[41] = test system: Bacillus cereus; test: Antimicrobial activity against Bacillus cereus MTCC 7350 assessed as diameter of inhibition zone at 40 uM after 24 hrs by Kirby -Baur disc diffusion method; type: functional; conditions: MTCC 7350, 24 h, read-out: DIZ; summary of the method: as §2

Compound: COc1cc(/C=C/C(CC(/C=C/c2ccc(O)c(OC)c2)=N/c2ccc(S(=O)(=O)Nc3ccccn3)cc2)=N\c2ccc(S(=O)(=O)Nc3ccccn3)cc2)ccc1O
- inhibition zone (IZ) [1]: inactive
- MIC [2]: 40 µM (≈ 33.2 µg/mL)
- MIC [3]: 80 µM (≈ 66.5 µg/mL)
- MIC [4]: 20 µM (≈ 16.6 µg/mL)
- zone of inhibition at 40 µM [5]: 9 mm
- zone of inhibition at 20 µM [6]: 13 mm
- IC50 [7]: 50 µM
- zone of inhibition at 40 µM [8]: 9 mm
- zone of inhibition at 40 µM [9]: 9 mm
- IC50 [10]: 100 µM
- MIC [11]: 40 µM (≈ 33.2 µg/mL)
- zone of inhibition at 80 µM [12]: 17 mm
- zone of inhibition at 80 µM [13]: 12 mm
- zone of inhibition at 20 µM [14]: 12 mm
- zone of inhibition at 20 µM [15]: 10 mm
- zone of inhibition at 80 µM [16]: 11 mm
- IC50 [17]: 100 µM
- zone of inhibition at 20 µM [18]: 13 mm
- MIC [19]: 40 µM (≈ 33.2 µg/mL)
- inhibition in vivo at 200 mg/kg [20]: 9.6%
- zone of inhibition at 40 µM [21]: 17 mm
- inhibition zone (IZ) [22]: inactive
- MIC [23]: 40 µM (≈ 33.2 µg/mL)
- IC50 [24]: 50 µM
- zone of inhibition at 40 µM [25]: 16 mm
- MIC [26]: 80 µM (≈ 66.5 µg/mL)
- MIC [27]: > 80 µM
- zone of inhibition at 80 µM [28]: 17 mm
- zone of inhibition at 20 µM [29]: 9 mm
- zone of inhibition at 80 µM [30]: 19 mm
- zone of inhibition at 80 µM [31]: 12 mm
- MIC [32]: 40 µM (≈ 33.2 µg/mL)
- zone of inhibition at 20 µM [33]: 12 mm
- zone of inhibition at 80 µM [34]: 18 mm
- zone of inhibition at 40 µM [35]: 16 mm
- zone of inhibition at 40 µM [36]: 13 mm
- zone of inhibition at 20 µM [37]: 10 mm
- zone of inhibition at 40 µM [38]: 17 mm
- zone of inhibition at 80 µM [39]: 19 mm
- zone of inhibition at 80 µM [40]: 18 mm
- zone of inhibition at 40 µM [41]: 15 mm

Source: ChEMBL document CHEMBL2384906, “Biological activity, design, synthesis and structure activity relationship of some novel derivatives of curcumin containing sulfonamides” (Eur J Med Chem, 2013)
